Published values of several laboratories.
Lines come from different studies, so protocols differ.
Matrix: plasma

COc1ccc([C@@H]2CN(C(=O)[C@@H](O)CO)C[C@@]2(C)[C@@H](C)O)cc1OC1CN(c2ccc(C)cn2)C1 has a Cmax of 799 ng/mL (human; oral, 40 mg, single dose, healthy volunteers).
The Cmax of CC(C)(O)c1ccccc1-c1ccc2[nH]c(/C=C/c3ccc(C(F)(F)F)cc3)nc2c1 is reported as 177 ng/mL (male human; oral, 60 mg, single dose, fasted, healthy volunteers).
The Cmax of COCCOc1cnc2ccn([C@H](C)c3nnc4c(F)cc(-c5cnn(C)c5)cn34)c(=O)c2c1 is reported as 600 ng/mL (human; oral, 25 mg, multiple doses, once daily, patients).
COc1cc(C(=O)NC2CCN(C)CC2)c(F)cc1Nc1ncc(C(F)(F)F)c(Oc2cccc3c2C(=O)N(C)C3)n1 gave a Cmax of 312 nM (human; oral, 50 mg, single dose, patients).
For C[C@@]1(c2cc(NC(=O)c3ccc(C#N)cn3)ccc2F)C=CSC(N)=N1, the Cmax was 17.2 ng/mL (human; oral, 3 mg, single dose).
Cc1ccc(C(=O)N(CCCN)[C@@H](c2oc3cc(Cl)ccc3c(=O)c2Cc2ccccc2)C(C)C)cc1 has a Cmax of 817 ng/mL (human; intravenous, 6 mg/m², single dose, patients, infusion).
CCn1c(=O)c(-c2cc(NC(=O)Nc3ccccc3)c(F)cc2Br)cc2cnc(NC)cc21 has a Cmax of 339 ng/mL (human; oral, 50 mg, single dose, patients).
CC(C)n1cc(C#N)c2cc(-n3cc(C(=O)O)cn3)ccc21 has a Cmax of 3520 ng/mL (human; oral, 100 mg, single dose, fasted, healthy volunteers).
With Cn1cc(-c2ccc(S(=O)(=O)[C@@H]3C[C@@H](C(=O)NC4(C#N)CC4)N(C(=O)C4(C(F)(F)F)CC4)C3)c(C(F)(F)F)c2)cn1 the Cmax was 1070 ng/mL (human; oral, 300 mg, single dose, fasted, healthy volunteers).
CCc1nc2c(C)cc(N3CCN(CC(=O)N4CC(O)C4)CC3)cn2c1N(C)c1nc(-c2ccc(F)cc2)c(C#N)s1 gave a Cmax of 3800 ng/mL (human; oral, 300 mg, single dose, fed, healthy volunteers).
CO[C@H]1CC[C@H](N2C(=O)CNc3ncc(-c4ccc(C(C)(C)O)nc4)nc32)CC1 has a Cmax of 45.8 ng/mL (human; oral, 7.5 mg, patients).
